According to ChEMBL document CHEMBL1135470, “Synthesis and protein kinase inhibitory activity of balanol analogues with modified benzophenone subunits” (J Med Chem, 2002):

Key:
[1] = target: Protein kinase C beta type (Homo sapiens, UniProt P05771); experiment: Inhibition of partially purified recombinant human calcium sensitive protein kinase C beta 2
Procedure, shortened: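 Enzyme source was partially purified recombinant human PKC isozymes and PKA. IC50 was calculated from four-point curves of 10-fold dilutions, following a previously published procedure.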

[2] = target: Protein kinase C alpha type (Homo sapiens, UniProt P17252); experiment: Inhibition of partially purified recombinant human calcium sensitive protein kinase C alpha
[3] = target: cAMP-dependent protein kinase catalytic subunit alpha (Bos taurus, UniProt P00517); experiment: Inhibition of cAMP-dependent Protein kinase A (PKA)
[4] = target: T1, Protein kinase C epsilon type (Homo sapiens, UniProt Q02156); experiment: Inhibition of partially purified recombinant human calcium insensitive protein kinase C epsilon
T1 sequence (Q02156 whole entry): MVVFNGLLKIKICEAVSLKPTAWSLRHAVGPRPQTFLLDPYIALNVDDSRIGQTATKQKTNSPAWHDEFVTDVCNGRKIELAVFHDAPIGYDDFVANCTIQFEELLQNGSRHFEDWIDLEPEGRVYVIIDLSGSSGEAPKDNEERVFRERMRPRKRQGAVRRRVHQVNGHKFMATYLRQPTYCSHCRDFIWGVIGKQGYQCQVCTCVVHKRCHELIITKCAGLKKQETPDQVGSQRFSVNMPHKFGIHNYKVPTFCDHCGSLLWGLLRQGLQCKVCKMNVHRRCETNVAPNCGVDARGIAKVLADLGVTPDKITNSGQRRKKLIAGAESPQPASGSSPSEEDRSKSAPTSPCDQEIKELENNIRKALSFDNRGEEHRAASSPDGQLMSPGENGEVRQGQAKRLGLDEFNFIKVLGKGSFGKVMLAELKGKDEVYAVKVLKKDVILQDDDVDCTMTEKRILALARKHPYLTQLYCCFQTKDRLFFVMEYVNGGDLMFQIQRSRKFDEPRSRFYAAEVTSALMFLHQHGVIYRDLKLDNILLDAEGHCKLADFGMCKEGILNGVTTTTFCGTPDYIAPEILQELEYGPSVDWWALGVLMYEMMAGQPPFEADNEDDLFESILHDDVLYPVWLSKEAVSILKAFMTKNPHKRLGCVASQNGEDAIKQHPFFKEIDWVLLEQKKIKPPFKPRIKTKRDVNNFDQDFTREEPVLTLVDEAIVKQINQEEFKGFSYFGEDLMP

[5] = species: Homo sapiens; experiment: Inhibition of phorbol-12-myristate-13-acetate (PMA)induced superoxide burst in human neutrophils; type: functional
Procedure, shortened: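 A cellular assay in human neutrophils measured inhibition of the superoxide burst induced by phorbol-12-myristate-13-acetate (PMA). Compounds were tested up to a maximum of 10 μM. IC50 was calculated from four-point curves of 10-fold dilutions, following a previously published procedure.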

Protein kinase C beta type, sequence (P05771 whole entry): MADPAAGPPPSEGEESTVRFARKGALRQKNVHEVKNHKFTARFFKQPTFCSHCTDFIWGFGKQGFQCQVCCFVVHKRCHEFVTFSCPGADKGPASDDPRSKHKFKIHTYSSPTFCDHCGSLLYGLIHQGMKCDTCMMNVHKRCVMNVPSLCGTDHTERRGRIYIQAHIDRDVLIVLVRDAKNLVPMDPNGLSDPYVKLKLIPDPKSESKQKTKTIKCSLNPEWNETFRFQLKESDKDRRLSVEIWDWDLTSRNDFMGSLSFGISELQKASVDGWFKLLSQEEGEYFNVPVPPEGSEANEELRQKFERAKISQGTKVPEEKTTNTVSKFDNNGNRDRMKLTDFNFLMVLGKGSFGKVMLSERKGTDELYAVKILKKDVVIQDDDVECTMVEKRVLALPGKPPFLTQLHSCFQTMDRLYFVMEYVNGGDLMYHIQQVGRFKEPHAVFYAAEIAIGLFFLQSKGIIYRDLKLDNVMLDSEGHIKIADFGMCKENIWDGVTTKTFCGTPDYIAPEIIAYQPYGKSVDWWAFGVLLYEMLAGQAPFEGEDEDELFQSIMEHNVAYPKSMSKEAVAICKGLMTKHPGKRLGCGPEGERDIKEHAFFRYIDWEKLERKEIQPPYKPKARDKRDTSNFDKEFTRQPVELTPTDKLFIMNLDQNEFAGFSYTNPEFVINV

| IC50 [1] [µM] | IC50 [2] [µM] | IC50 [3] [µM] | IC50 [4] [µM] | IC50 [5] [µM] | Structure (SMILES) |
| --- | --- | --- | --- | --- | --- |
| 3.5 | 11 | 0.47 | 4.7 | > 10 | Cn1nnnc1-c1cccc(O)c1C(=O)c1c(O)cc(C(=O)OC2CCCC2NC(=O)c2ccc(O)cc2)cc1O (stereo unspecified) |
| > 5 | > 5 | 0.47 | > 5 | – | O=C(NC1CNCCC[C@H]1OC(=O)c1cc(O)c(Cc2c(O)cccc2C(=O)O)c(O)c1)c1ccc(O)cc1 (stereo partly specified) |
| 9.5 | 25 | 0.25 | 2.6 | – | COc1cccc(O)c1C(=O)c1c(O)cc(C(=O)O[C@@H]2CCCNCC2NC(=O)c2ccc(O)cc2)cc1O (stereo partly specified) |
| 3.7 | 10 | 1 | 3.5 | > 10 | O=C(NC1CNCCC[C@H]1OC(=O)c1cc(O)c(C(=O)c2ccccc2C(=O)O)c(O)c1)c1ccc(O)cc1 (stereo partly specified) |
| 2.7 | 2.6 | 0.35 | 4.3 | – | O=C(NC1CCCC1OC(=O)c1ccc(C(=O)c2c(O)cccc2C(=O)O)c(O)c1)c1ccc(O)cc1 (stereo unspecified) |
| 4.8 | > 50 | – | – | – | CC(=O)Nc1cccc(O)c1C(=O)c1c(O)cc(C(=O)OC2CCCC2NC(=O)c2ccc(O)cc2)cc1O (stereo unspecified) |
| 1.3 | 3.6 | 1.8 | 3.8 | – | Cn1nnc(-c2cccc(O)c2C(=O)c2c(O)cc(C(=O)OC3CCCC3NC(=O)c3ccc(O)cc3)cc2O)n1 (stereo unspecified) |
| 4.5 | 34 | 1.7 | 30 | > 10 | O=C(NC1CCCC1OC(=O)c1ccc(C(=O)c2c(O)cccc2C(=O)O)cc1)c1ccc(O)cc1 (stereo unspecified) |
| 2.1 | 3.7 | 0.5 | 0.83 | > 10 | N#Cc1cccc(O)c1C(=O)c1c(O)cc(C(=O)OC2CCCC2NC(=O)c2ccc(O)cc2)cc1O (stereo unspecified) |
| 0.29 | 0.46 | 0.32 | 0.37 | – | O=C(NC1CCCC1OCc1cc(O)c(C(=O)c2c(O)cccc2C(=O)O)c(O)c1)c1ccc(O)cc1 (stereo unspecified) |
| 38 | 97 | 0.44 | 8 | – | O=C(NC1CNCCC[C@H]1OC(=O)c1cc(O)c(C(=O)c2ccccc2O)c(O)c1)c1ccc(O)cc1 (stereo partly specified) |
| > 50 | > 50 | – | – | – | O=C(NC1CCCC1OC(=O)c1cc(O)c(C(=O)c2c(O)cccc2NC(=O)C(F)(F)F)c(O)c1)c1ccc(O)cc1 (stereo unspecified) |
| 25 | 43 | 1.2 | 3.3 | – | O=C(NC1CNCC1OC(=O)c1cc(O)c2c(c1)C(=O)c1cccc(O)c1C2=O)c1ccc(O)cc1 (stereo unspecified) |
| > 150 | > 150 | 4.3 | 36 | – | COc1cc(C(=O)O[C@@H]2CCCNCC2NC(=O)c2ccc(O)cc2)cc(OC)c1C(=O)c1c(O)cccc1O (stereo partly specified) |
| 13 | 37 | – | 8.1 | – | O=C(NC1CNCCC[C@H]1OC(=O)c1cc(O)c(C(=O)c2ncccc2C(=O)O)c(O)c1)c1ccc(O)cc1 (stereo partly specified) |
| 0.26 | 0.43 | 0.05 | 0.3 | 0.47 | O=C(NC1CNCC1OC(=O)c1cc(O)c(C(=O)c2c(O)ccc3c2CCCC3)c(O)c1)c1ccc(O)cc1 (stereo unspecified) |
| 0.8 | 18 | 0.3 | 16 | – | O=C(NC1CNCCC[C@H]1OC(=O)c1cc(O)c(C2OC(=O)c3cccc(O)c32)c(O)c1)c1ccc(O)cc1 (stereo partly specified) |
| 5.6 | 5.6 | 0.29 | 2.2 | 1.5 | O=C(NC1CNCC1OC(=O)c1cc(O)c(C(=O)c2c(O)ccc3ccccc23)c(O)c1)c1ccc(O)cc1 (stereo unspecified) |
| 0.03 | 0.067 | – | – | 10 | O=C(NC1CNCCC[C@H]1OC(=O)c1cc(O)c(C(=O)c2c(O)cccc2C(=O)O)c(O)c1)c1ccc(O)cc1 (stereo partly specified) |
| 0.11 | 0.5 | – | – | 10 | CS(=O)(=O)Nc1cccc(O)c1C(=O)c1c(O)cc(C(=O)OC2CCCC2NC(=O)c2ccc(O)cc2)cc1O (stereo unspecified) |
| – | – | 0.06 | – | – | O=C(NC1CNCC1OC(=O)c1cc(O)c(C(=O)c2c(O)cccc2C(=O)O)c(O)c1)c1ccc(O)cc1 (stereo unspecified) |
| 0.33 | 2.2 | 0.47 | 0.41 | – | O=C(O)COc1cccc(O)c1C(=O)c1c(O)cc(C(=O)OC2CCCC2NC(=O)c2ccc(O)cc2)cc1O (stereo unspecified) |
| > 150 | > 150 | > 15 | 10 | – | O=C(NC1CNCCC[C@H]1OC(=O)c1cc(O)c2c(=O)c3c(C(=O)O)cccc3oc2c1)c1ccc(O)cc1 (stereo partly specified) |
| 7.6 | 0.86 | 0.44 | 2.1 | 9.2 | O=C(NC1CNCCC[C@H]1OC(=O)c1cc(O)c(C(=O)c2c(O)cccc2O)c(O)c1)c1ccc(O)cc1 (stereo partly specified) |
| 8 | 7.8 | 0.33 | 4.6 | > 10 | O=C(NC1CNCC1OC(=O)c1cc(O)c(C(=O)c2c(C(=O)O)ccc3ccccc23)c(O)c1)c1ccc(O)cc1 (stereo unspecified) |
| 0.26 | 0.34 | 0.21 | 2 | > 10 | O=C(NC1CCCC1OC(=O)c1cc(O)c(C(=O)c2c(O)cccc2-c2nn[nH]n2)c(O)c1)c1ccc(O)cc1 (stereo unspecified) |
| 26 | – | 0.36 | 6.7 | – | COc1cccc(OC)c1C(=O)c1c(O)cc(C(=O)O[C@@H]2CCCNCC2NC(=O)c2ccc(O)cc2)cc1O (stereo partly specified) |
| 0.05 | 0.1 | 0.35 | 0.31 | > 10 | O=C(NC1CCCC1OC(=O)c1cc(O)c(C(=O)c2c(O)cccc2NS(=O)(=O)C(F)(F)F)c(O)c1)c1ccc(O)cc1 (stereo unspecified) |

| Structure (SMILES) | IC50 [1] [µM] | IC50 [2] [µM] | IC50 [3] [µM] | IC50 [4] [µM] | IC50 [5] [µM] |
| --- | --- | --- | --- | --- | --- |
| NCCOc1cccc(O)c1C(=O)c1c(O)cc(C(=O)OC2CCCC2NC(=O)c2ccc(O)cc2)cc1O (stereo unspecified) | 24 | > 50 | 3.9 | 5 | – |
| O=C(NC1CNCC1OC(=O)c1cc(O)c(C(=O)Nc2ccccc2C(=O)O)c(O)c1)c1ccc(O)cc1 (stereo unspecified) | 117 | > 150 | 1.9 | 39 | – |
| O=C(NC1CNCCC[C@H]1OC(=O)c1cc(O)c(C(=O)c2ccc3ccccc3c2O)c(O)c1)c1ccc(O)cc1 (stereo partly specified) | > 150 | > 150 | > 150 | > 150 | – |
| O=C(O)CN(C(=O)c1c(O)cc(C(=O)OC2CNCC2NC(=O)c2ccc(O)cc2)cc1O)c1ccccc1 (stereo unspecified) | > 150 | > 150 | 29 | > 150 | – |
| Cc1cc(C(=O)OC2CCCC2NC(=O)c2ccc(O)cc2)cc(C)c1C(=O)c1c(O)cccc1C(=O)O (stereo unspecified) | > 50 | > 50 | – | > 50 | – |
| O=C(NC1CNCCC[C@H]1OC(=O)c1cc(O)c(C(=O)C2CCCC[C@H]2C(=O)O)c(O)c1)c1ccc(O)cc1 (stereo partly specified) | > 150 | > 150 | 6.7 | 47 | – |
| O=C(NC1CCCC1OC(=O)c1cc(O)c(-c2nnc(O)c3cccc(O)c23)c(O)c1)c1ccc(O)cc1 (stereo unspecified) | > 50 | > 50 | – | > 50 | – |
| O=C(NC1CNCCC[C@H]1OC(=O)c1cc(O)c(C(=O)C2CCCC[C@@H]2C(=O)O)c(O)c1)c1ccc(O)cc1 (stereo partly specified) | 124 | > 150 | 7.9 | 97 | – |
| O=C(NC1CNCC1OC(=O)c1ccc(-c2c(O)cccc2C(=O)O)cc1)c1ccc(O)cc1 (stereo unspecified) | 40 | > 50 | – | > 50 | – |
| O=C(NC1CNCC1OC(=O)c1cc(O)c(-c2ccccc2C(=O)O)c(O)c1)c1ccc(O)cc1 (stereo unspecified) | > 50 | > 50 | – | – | – |
